# Assay outcomes from PubChem BioAssay.
# An excerpt weighted towards active compounds, which were near 3.3% of everything screened.
# STAT3 act: activators of IL-6 induced STAT3 signaling | U3A cells, IL-6 STAT3-luciferase reporter, luminescence; 100% = signal with IL-6 EC80 alone | activation (% of control), % at 5.6 µM | actives 0.91% (n = 190,000);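 active means activation above the screen-wide mean of compound activation plus 3 SD, cut at about 130% in these data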;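 further: 0% = background luminescence of wells with medium and substrate only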
#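 Material: STAT1-lacking human U3A cells, STAT3 luciferase reporter | Benchmarks: IL-6-only wells as 100% reference | Probe or stimulus: IL-6 (33 ng/mL) | Timing: Compound 1 h, then IL-6 6 h at 37 °C | Detection: Luminescence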
# AHR act: activators of human aryl hydrocarbon receptor; AHR-responsive luciferase reporter cells, luminescence; actives 2.5% (n = 320,000); AID 2796; P35869; activation, % at 5 µM; in the data active means activation above about 47%;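 further: 0% = vehicle wells and 100% = reference agonist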
# GAA850 FXN act: frataxin GAA850 promoter activation | HEK293 lucGAA850 FXN promoter luciferase reporter, 24 h; percent of 10 µM SAHA response | activation, % at 6 µM | actives 0.56% (n = 360,000) | AID 540364;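 active means activation above the average of all compounds screened plus 3 SD, cutoff fixed separately per campaign, cut at about 7.5% in these data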;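 further: 0% = DMSO wells and 100% = 10 µM SAHA wells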
# ABCB6 inh 2: human ABCB6 transporter inhibition; actives 0.19% (n = 360,000); AID 602162; Q9NP58; K562-ABCB6 porphyrin accumulation, flow cytometry, 1 h; hits give low values; fluorescence ratio to DMSO, % at 10 µM;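 active means fluorescence ratio to DMSO below 75%, the collection mean minus 3 SD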;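 further: signal is porphyrin accumulated inside mitochondria; 100% equals median channel fluorescence of DMSO control wells; lower ratio means ABCB6 inhibition with less porphyrin fluorescence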
# GAA30 FXN cntr: activates GAA30 frataxin promoter, counter-screen for GAA850 activators; shares compounds with GAA850 FXN act; HEK293 lucGAA30 FXN promoter luciferase, 24 h; DMSO = 0%, 5 µM ipriflavone = 100%; activation, % at 6 µM; actives 66% (n = 1,900); AID 588350;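 active means mean activation above the mean of solvent-only control wells plus 3 SD, cut at about 22% in these data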;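 further: counterscreen of GAA850 promoter hits where activity marks nonselective or luminescence artifacts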
# GAA850 confirm: GAA850 FXN promoter activation confirmation; shares compounds with GAA850 FXN act; HEK293 lucGAA850 FXN promoter luciferase reporter, 24 h; 100% = activation by SAHA; activation, % at 6 µM; actives 86% (n = 1,900);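 active means mean activation above a set limit taken from the primary screen, cut at about 8% in these data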;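 further: 0% = DMSO wells and 100% = 10 µM SAHA wells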
# An asterisk follows results filed as active; . = no result given; ! = a repeat was not active.
SMILES,STAT3 act,AHR act,GAA850 FXN act,ABCB6 inh 2,GAA30 FXN cntr,GAA850 confirm
C[C@H](CO)N1C[C@H](C)[C@H](CN(C)C(=O)Nc2ccc(F)cc2)OCc2ccccc2-c2c(n(C)c3ccccc23)C1=O,.,.,14.4*,139.0,19.8,9.4*
O=C(CCC(=O)OCC(F)(F)C(F)F)Nc1ccc(Cl)cc1,103.2,1.5,-4.6,101.0,.,.
COc1cccc(NC(=S)NC(=O)/C=C/c2ccco2)c1,.,45.5,-0.3,106.0,.,.
OC(Cc1cccc(Br)c1)c1ncc(-c2ccccc2C(F)(F)F)[nH]1 (stereo not drawn),.,.,0.6,94.0,.,.
COc1ccc([N+](=O)[O-])cc1Nc1c2ccccc2nc2ccccc12,.,-0.6,9.3*,91.0,2.9,21.1*
CC1=NOC(=O)/C1=C/c1ccc(-c2ccc(Cl)cc2)o1,126.1,28.2,1.9,106.0,.,.
Cc1ccc(CCN2C(=O)CCC2(C)C(=O)NC2CCCC2)cc1 (stereo not drawn),103.2,-0.5,15.4*,103.0,19.5,5.2
CC(NS(=O)(=O)c1ccc(Br)cc1)C(c1cccs1)N1CCN(C)CC1 (stereo not drawn),107.0,1.3,17.4*,101.0,11.0,1.8
CCCn1nc(NC(=O)c2cccs2)c2cc3cc(C)ccc3nc21,.,18.3,0.9,101.0,.,.
CC[C@@]12C(=O)N(c3ccc(OC)cc3)C(=O)N1[C@H](c1ccc(Cl)cc1)[C@@H]1C(=O)N(C3CCCCC3)C(=O)[C@@H]12,.,1.3,10.5*,99.0,30.3*,6.9
CCCCNC(=S)N(C)/N=C/c1ccc(OCC(=O)Nc2c(C)cc(C)cc2C)c(OC)c1,118.5,6.5,0.4,108.0,.,.
CC1CCCN(C(=O)c2nn(C)c3c2CSc2ccccc2-3)C1 (stereo not drawn),.,19.7,9.6*,103.0,30.0*,12.0*
O=C(/C=C/c1ccc(O)c(O)c1)OCCc1ccccc1,.,11.2,16.0*,98.0,31.1*,22.9*
CC(C)(C)S(=O)N1Cc2cc(C(=O)N3CCc4ccccc4C3)nc(-c3cccc(-c4ccncc4)c3)c2[C@H]1CCO (stereo partly drawn),.,.,.,119.0,.,.
O=c1c2ccccc2[nH]c2ccc(O)cc12,.,12.0,8.2*,99.0,39.1*,17.7*
COc1cc2c(cc1OC)/C(=C/C(=O)c1ccccc1)NCC2,.,14.3,8.5*,99.0,29.0*,15.5*
COC(=O)c1ccc(COc2ccc(C(C)(C)C)cc2)o1,.,4.0,5.1,98.0,.,.
Cc1ccc(C)c(C(=O)COC(=O)C2CCN(c3ccc(C(F)(F)F)cn3)CC2)c1,.,0.3,2.5,92.0,.,.
Cc1cccc(N2CCN(c3ccc(N4C(=O)CCCC4=O)cc3[N+](=O)[O-])CC2)c1C,106.2,0.3,0.2,96.0,.,.
NC(=O)C1(N2CCCCC2)CCN(Cc2nc3ccccc3c(=O)[nH]2)CC1,105.3,35.6,3.7,94.0,.,.
COc1cc(Nc2nc3ccccc3n3nnnc23)cc(OC)c1OC,93.6,24.7,16.7*,107.0,33.1*,9.5*
Cc1ccnc(NS(=O)(=O)c2ccc(NC(=O)c3ccc(C)o3)cc2)n1,107.0,2.5,-0.9,96.0,.,.
CN1CCN(S(=O)(=O)c2ccc(-c3ccc(Cl)cc3)cc2)CC1,108.9,4.8,13.1*,98.0,45.6*,12.8*
COc1ccc(S(=O)(=O)Nc2cccc(S(=O)(=O)NC3=NCCC3)c2)cc1[N+](=O)[O-],.,4.5,-0.6,105.0,.,.
CCCCc1nc2ccccc2c(NC(=O)CN2CCCC2)c1CCC,103.2,2.2,0.3,100.0,.,.
SMILES,STAT3 act,AHR act,GAA850 FXN act,ABCB6 inh 2,GAA30 FXN cntr,GAA850 confirm
COc1ccc(C(=O)/C=C/C(=O)N(CC(=O)NC2CCCCC2)Cc2ccccc2)c(O)c1,117.2,.,7.6*,96.0,-87.5,-23.3
COc1ccc(NC(=O)Nc2nnc(-c3ccncc3)s2)cc1,88.3,-1.2,-1.8,93.0,.,.
CC1=CC(C)=Nc2ccccc2N1,118.2,10.8,7.9*,104.0,79.0*,18.1*
CSC1=C(C#N)C(c2ccccc2C)C(C#N)=C(N)N1 (stereo not drawn),92.8,1.3,11.0*,103.0,25.3*,14.8*
Cc1ccc(N2C(=O)N3[C@H](c4ccc(Cl)cc4)[C@@H]4C(=O)N(C5CCCCC5)C(=O)[C@@H]4[C@]3(Cc3ccccc3)C2=O)cc1,.,0.3,12.0*,93.0,43.3*,17.1*
Cc1ccc2c(c1)[C@H]1[C@H](CO2)[C@H](c2ccccc2)[C@]2(C)C(=O)N(Cc3ccccc3)CC(=O)N12,.,-1.6,9.0*,96.0,15.7,10.7*
Cc1ccc(OC(C)C(=O)Nc2ccc(S(=O)(=O)N3CCOCC3)cc2)cc1 (stereo not drawn),.,-5.7,2.4,106.0,.,.
COc1cc(CNc2ccc3[nH]c(=O)[nH]c3c2)ccc1OCc1ccccc1Cl,.,1.2,7.9*,99.0,35.7*,20.4*
